Published values pooled from the literature.
Values after ≈ are worked out from the molar mass of the structure shown.
Organism: Pseudomonas aeruginosa

COc1cc(C#CC(=O)c2ccccc2Cl)ccc1O  activity vs control (microbial growth, absorbance; 10 µM, 24 h): 98%
O=C(C=Cc1ccc(O)c(O)c1)Oc1ccccc1  MIC (microbial growth, broth dilution; ATCC27853): 8 µg/mL
C[C@@H](O)[C@H]1C(=O)N2C(C(=O)O)=C(S[C@@H]3CN[C@H](C(=O)N(C)C)C3)[C@H](C)[C@H]12  MIC (microbial growth, broth dilution; ATCC27853; 20 h): < 0.5 µg/mL
O=C(C=Cc1ccc(O)c(O)c1)OCc1ccccc1  MIC (microbial growth, broth dilution; ATCC27853): 8 µg/mL
COc1cc(C=Nc2ccc(C)cc2Cl)ccc1O  inhibition zone (microbial growth, disc diffusion; 2000 µg/mL, 24 h): 12.7 mm
CC1(C)S[C@@H]2[C@H](NC(=O)[C@H](N)c3ccccc3)C(=O)N2[C@H]1C(=O)O  MIC (microbial growth, broth dilution; ATCC27853): 8 µg/mL
Cl.N[C@@H]1CCN(c2cc(C(=O)NCC(=O)O)ccc2NC(=O)c2cc(Br)c(Br)[nH]2)C1  MIC (microbial growth, broth dilution; ATCC27853): > 32 µg/mL
OC(C#Cc1ccc(F)c(F)c1)c1ccccc1Cl (stereo not drawn)  activity vs control (microbial growth, absorbance; 100 µM, 24 h): 97%
CN[C@H](CC(C)C)C(=O)N[C@H]1C(=O)N[C@@H](CC(N)=O)C(=O)N[C@H]2C(=O)N[C@H]3C(=O)N[C@H](C(=O)N[C@H](C(=O)O)c4cc(O)cc(O)c4-c4cc3ccc4O)[C@H](O)c3ccc(c(Cl)c3)Oc3cc2cc(c3O[C@@H]2O[C@H](CO)[C@@H](O)[C@H](O)[C@H]2O[C@H]2C[C@](C)(N)[C@H](O)[C@H](C)O2)Oc2ccc(cc2Cl)[C@H]1O  MBC (microbial killing; ATCC47085): 1000 µg/mL (≈ 690 µM)
CC(C)(O/N=C(\C(=O)N[C@@H]1C(=O)N2C(C(=O)[O-])=C(C[n+]3ccccc3)CS[C@H]12)c1csc(N)n1)C(=O)O  MIC90 (microbial growth; PAO1): 4 µg/mL (≈ 7.32 µM)
COc1cc(C#CC(O)CC(C)C)ccc1O (stereo not drawn)  activity vs control (microbial growth, absorbance; 100 µM, 24 h): 93%
COc1cc(C=Nc2ccc([N+](=O)[O-])cc2)ccc1O  inhibition zone (microbial growth, disc diffusion; 2000 µg/mL, 24 h): 14.2 mm
CC(C)(C)OC(=O)N[C@@H]1CCN(c2cc(C(=O)NCC(=O)O)ccc2NC(=O)c2cc(Br)c(Br)[nH]2)C1  MIC (microbial growth, broth dilution; ATCC27853): > 32 µg/mL
O=C(C=Cc1ccc(O)c(O)c1)Oc1cccc2cccnc12  MIC (microbial growth, broth dilution; ATCC27853): 4 µg/mL
Cc1[nH]c(C(=O)Nc2ccc(C(=O)NCC(=O)O)cc2N2CCNCC2)c(Cl)c1Cl.Cl  MIC (microbial growth, broth dilution; ATCC27853): > 32 µg/mL
Cc1ccc(C(=O)C#Cc2ccc(F)c(F)c2)cc1  activity vs control (microbial growth, absorbance; 100 µM, 24 h): 96%
CC1CCC(C(C)C)C(OC(=O)C=Cc2ccc(O)c(O)c2)C1 (stereo not drawn)  MIC (microbial growth, broth dilution; ATCC27853): 2 µg/mL
COc1cccc(C(=O)C#Cc2ccc(O)c(OC)c2)c1  activity vs control (microbial growth, absorbance; 10 µM, 24 h): 87%
Cc1[nH]c(C(=O)Nc2ccc(-c3n[nH]c(=O)o3)cc2N2CCC[C@H](N)C2)c(Cl)c1Cl.Cl  MIC (microbial growth, broth dilution; ATCC27853): 16 µg/mL
COc1cc(C#CC(=O)c2ccc(C(F)(F)F)cc2)ccc1O  activity vs control (microbial growth, absorbance; 10 µM, 24 h): 102%
Cc1[nH]c(C(=O)Nc2ccc(C(=O)NCC(=O)O)cc2N2CC[C@H](N)C2)c(Cl)c1Cl.Cl  MIC (microbial growth, broth dilution; ATCC27853): > 32 µg/mL
O=C(O)c1cn(C2CC2)c2cc(N3CCNCC3)c(F)cc2c1=O  MIC (microbial growth; ATCC27853): 2 µM
Cc1[nH]c(C(=O)Nc2ccc(C(=O)NCC(=O)O)cc2N2CC[C@@H](NC(=O)OC(C)(C)C)C2)c(Cl)c1Cl  MIC (microbial growth, broth dilution; ATCC27853): > 32 µg/mL
COc1cc(-c2[nH]nnc2C(=O)c2ccccc2)ccc1O  activity vs control (microbial growth, absorbance; 10 µM, 24 h): 95%
COc1cc(C=Nc2cccc(O)c2)ccc1O  inhibition zone (microbial growth, disc diffusion; 2000 µg/mL, 24 h): 14.5 mm
CCCC(=O)C#Cc1ccc(O)c(OC)c1  activity vs control (microbial growth, absorbance; 100 µM, 24 h): 94%
Cc1[nH]c(C(=O)Nc2ccc(C(=O)NCc3n[nH]c(=O)o3)cc2N2CCNCC2)c(Cl)c1Cl.Cl  MIC (microbial growth, broth dilution; ATCC27853): > 32 µg/mL
